FID counter = displaces DNA intercalator in HCV helicase counter-screen | DNA fluorescent intercalator displacement, fluorescence | inhibition, % at 7.9 µM | 290,000 compounds, 0.17% hits; in the data active = inhibition above about 37%;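 note: 0% = vehicle and 100% = reference compound; higher means more ethidium bromide displaced from hairpin DNA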
NS3 helicase inh = blocks Hepatitis C virus NS3 helicase unwinding; 290,000 compounds, 0.56% hits; inhibition, % at 10.9 µM; NS3 helicase DNA unwinding, Cy5 molecular beacon fluorescence; AID 1800;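 active = inhibition above the mean of all tested compounds plus 3 SD, set per campaign, cut at about 35% in these data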;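 note: 0% = DMSO wells and 100% = thioflavine S control wells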
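Test system: hepatitis C virus NS3 helicase domain fragment enzyme. Also added: annealed dual-labelled DNA beacon duplex, ATP-started. Timing: 60 min unwinding reaction at 25 °C after ATP addition. Technique: Cy5 fluorescence. Measure: % inhibition of unwinding.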
MEKK3 PB1 HTS = MEKK3-MEK5 PB1 interaction, increase or decrease; bead-based flow cytometry, Alexa488-MEK5 binding to MEKK3; actives lie on both sides; 0 = blocked by unlabeled MEK5, 100 = vehicle; binding response (% of control), % at 10 µM; 290,000 compounds, 1.4% hits; AID 1529;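 active = binding response more than 3 SD above or below the average of its plate-row segment, actives on both sides; inconclusive = wells at one plate position flagged as instrument error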;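 note: Alexa488 bead fluorescence after subtracting the streptavidin-only scavenger bead signal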
Target sequence (Q99759 whole entry, looked up): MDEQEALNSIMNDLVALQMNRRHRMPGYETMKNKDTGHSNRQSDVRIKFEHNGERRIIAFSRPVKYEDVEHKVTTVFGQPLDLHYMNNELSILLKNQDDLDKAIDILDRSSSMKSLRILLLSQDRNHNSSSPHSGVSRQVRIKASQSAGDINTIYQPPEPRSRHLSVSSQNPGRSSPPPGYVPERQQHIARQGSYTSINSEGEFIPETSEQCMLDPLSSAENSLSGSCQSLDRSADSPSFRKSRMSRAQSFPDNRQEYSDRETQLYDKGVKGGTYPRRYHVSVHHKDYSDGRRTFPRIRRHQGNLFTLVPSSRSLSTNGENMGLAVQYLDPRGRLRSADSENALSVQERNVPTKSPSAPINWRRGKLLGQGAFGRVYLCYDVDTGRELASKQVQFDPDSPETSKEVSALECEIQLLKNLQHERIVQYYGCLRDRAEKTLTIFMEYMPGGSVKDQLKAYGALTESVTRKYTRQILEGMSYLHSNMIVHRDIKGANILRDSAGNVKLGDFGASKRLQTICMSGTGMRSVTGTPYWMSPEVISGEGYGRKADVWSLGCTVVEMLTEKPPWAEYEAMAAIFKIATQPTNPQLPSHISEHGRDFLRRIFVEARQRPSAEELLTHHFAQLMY
T cruzi inh = T. cruzi replication inhibition. T. cruzi beta-gal in NIH3T3, luminescence, 90 h. inhibition, % (concentration not given with the values). 300,000 compounds, 1.4% hits. AID 1885;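 active = mean inhibition across valid replicates above about 55%, limit read from the data; inconclusive = mean below that limit but half or more replicates reach it; inactive = mean below it, under half of replicates reach it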;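 note: signal also drops with host cell toxicity which is not excluded here; 0% = plate median of DMSO wells and 100% = zero luminescence signal; higher percent means less beta-gal luminescence so fewer parasites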
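Incubation – ≥90 h infection period, 3 h prior cell attachment · System – NIH/3T3 fibroblasts plus reporter T. cruzi · Doses – compound pinned at 50 nL/well, DMSO · Read-out basis – percent inhibition of parasite-derived β-gal signal · Signal – luminescent β-galactosidase signal after 60 min lysis · Also added – 5000 T. cruzi trypomastigotes/well · Medium – Low-serum DMEM with 2% FBS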
MEKK2 mut-MEK5 = signal of MEK5 binding to mutant human MEKK2 PB1 domain; percent response, % at 10 µM; AID 1530; bead flow cytometry, Alexa488-MEK5 binding to MEKK2 mutant; 290,000 compounds, 0.35% hits; in the data active = percent response above about 24%, passing the limit was not always enough
MEKK2 WT-MEK5 = raises or lowers MEK5 binding to wildtype human MEKK2 PB1 domain. Q9Y2U5. bead flow cytometry, Alexa488-MEK5 binding to MEKK2 WT; actives lie on both sides. binding response (% of control), % at 10 µM. 290,000 compounds, 1.1% hits; in the data active = binding response below about 67% or above about 130%; inconclusive = no clear call, values can overlap the other calls; inactive = in between
MEKK2wt confirm = raises or lowers MEK5 binding to wildtype human MEKK2, retest | bead flow cytometry, Alexa488-MEK5 binding to MEKK2 WT; actives lie on both sides | binding response (% of control), % at 10 µM | shares compounds with MEKK3 PB1 HTS | 5,900 compounds, 2.4% hits | AID 1892; in the data active = binding response below about 16% or above about 210%; inactive = in between
MEKK2mut-MEK5 = signal of MEK5 binding to mutant human MEKK2, retest; shares compounds with MEKK3 PB1 HTS; AID 1893; 5,900 compounds, 2% hits; bead flow cytometry, Alexa488-MEK5 binding to MEKK2 mutant; percent response, % at 10 µM; in the data active = percent response mostly above about 71%, no sharp cut-off; inactive = mostly below about 38%;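 note: higher means compound restores mutant binding toward wildtype level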
MEKK3-MEK5 inh = confirmation of inhibitors of MEK5 binding to human MEKK3. shares compounds with MEKK3 PB1 HTS. bead flow cytometry, Alexa488-MEK5 binding to MEKK3; stronger effect = lower value. binding response (% of control), % at 10 µM. 5,900 compounds, 1.8% hits;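 active = binding response below 72% of control, or above a set upper limit, though filed actives all read lower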;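 note: 100% = DMSO only wells and 0% = binding blocked by excess unlabeled MEK5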
Active calls of the source: *; ? = inconclusive; · = no result shown; ! = not confirmed by another sample; [ ] = remark or other dose. The list is not random: actives were taken first. Their share in the collection is about 4.1%.

SMILES	FID counter	NS3 helicase inh	MEKK3 PB1 HTS	T cruzi inh	MEKK2 mut-MEK5	MEKK2 WT-MEK5	MEKK2wt confirm	MEKK2mut-MEK5	MEKK3-MEK5 inh
Cc1ccc(OCC2Cn3c(nc4c3c(=O)[nH]c(=O)n4C)O2)cc1C (stereo unspecified)	-27	-3	102	-7	5	107	·	·	·
COc1ccccc1C1CCN(Cc2ccc3ccccc3c2)CC1	4	-53	106	59*	36*	138*	135	12	100
Cc1cc(/C=C2/SC(=O)N(CC(=O)N3CCOCC3)C2=O)c(C)n1-c1ccccc1F	-6	2	148*	5	0	105	103	-8	98
NS(=O)(=O)c1ccc(NS(=O)(=O)c2ccc(NC(=S)Nc3ccccc3)cc2)cc1	0	0	4.0*[inhibitor]	-6	1	99	101	-6	102
Cc1ccccc1NC(=O)CN1C(=O)N/C(=C\c2ccccc2OCc2ccc(C(=O)O)cc2)C1=O	-27	7	102	-10	-7	96	·	·	·
CCOC(=O)c1sc(NC(=O)c2ccc(Cl)s2)cc1C	2	-4	111	-2	4	109	·	·	·
Cc1ccc(NC(=O)C2CCN(S(=O)(=O)c3c(C)nn(C)c3C)CC2)c(Cl)c1	-41	-1	99	-2	0	99	·	·	·
CN(C)/C=C(\C=O)c1ccc(Cl)cc1Cl	-4	-9	101	-12	-6	93	·	·	·
Cc1[nH]nc(N2CCCCC2)c1[N+](=O)[O-]	-7	7	99	-4	-3	91	·	·	·
COc1cc(CN2CCC(Oc3cc(C(=O)NC4CC4)ccc3OC)CC2)cc(OC)c1	4	-4	98	1	0	102	·	·	·
CCN(CC)c1ccc(C=Nc2cccnc2Cl)c(O)c1	1	7	92	4	-5	66*[inhibitor]	97	2	102
O=C(CSC1=Nc2ccccc2C2=NC(c3ccccc3)C(=O)N12)NC1CCCCC1 (stereo unspecified)	-10	-2	124*	8	6	125	101	2	103
O=C(Nc1ccc(S(=O)(=O)Nc2ncccn2)cc1)c1ccc2ncsc2c1	-8	14	97	-12	5	96	·	·	·
Cn1ncc2c(Nc3ccc4ccccc4c3)ncnc21	-11	0	14*[inhibitor]	-22	-29	19*[inhibitor]	102	-3	100
O=C1/C(=C/c2ccccc2F)SC(=S)N1CC(=O)N1CCCCC1c1cccnc1 (stereo unspecified)	-33	-8	102	18	0	95	·	·	·
CC(=O)N1CCN(c2ccc(Nc3ncnc4c3oc3ccccc34)cc2)CC1	-23	11	81*[inhibitor]	-14	-12	89	106	8	101
CCN(CC)CCNC(=O)c1ccc(NC(=O)C2CCN(c3ncnc4sc(C)c(C)c34)CC2)cc1	28	-76	105	3	16	147*	-5.0*[inhibitor]	9	90
CCN(CC)CCCN1CC(=O)N2[C@@H](Cc3c([nH]c4ccccc34)C2(C)C)C1=O	0	3	103	5	3	108	·	·	·
O=C(NN=C1c2ccccc2-c2ccccc21)c1ccccc1Br	-6	1	4.0*[inhibitor]	3	-24	8.0*[inhibitor]	99	1	102
COC(=O)c1ccc(CNC(=O)COC(=O)C23CC4CC(CC(C4)C2)C3)cc1	-31	-14	75*[inhibitor]	-4	-2	93	99	-1	105
O=C(O)CC1(CC(=O)Nc2ccc3c(c2)C(=O)OC3)CCCCC1	3	0	81	-10	-11	84	·	·	·
COc1ccc(/C=N/NC(=O)c2[nH]c3ccc(Br)cc3c2-c2ccccc2)cc1	-4	15	147*	6	0	103	96	-7	101
COc1cc(/C=N/N2CCN(C3c4ccccc4-c4ccccc43)CC2)cc(OC)c1OC	-2	0	130*	4	-1	106	109	3	105
CN(C)CCN(C(=O)C1=COCCO1)c1nc2ccc(F)cc2s1	8	-5	101	30	4	106	·	·	·
COc1ccc(/C=C/CN2CCCC(C(=O)c3ccc(OC)c(F)c3)C2)cc1 (stereo unspecified)	30	-49	105	48	20	140*	126	11	104
SMILES	FID counter	NS3 helicase inh	MEKK3 PB1 HTS	T cruzi inh	MEKK2 mut-MEK5	MEKK2 WT-MEK5	MEKK2wt confirm	MEKK2mut-MEK5	MEKK3-MEK5 inh
O=[N+]([O-])c1cccc(-c2nc(-c3ccccc3)c(-c3cccs3)[nH]2)c1	5	1	101	23	1	103	·	·	·
OCc1cc(C(O)CNCCCCCCOCCCCc2ccccc2)ccc1O (stereo unspecified)	31	-50	112	32	9	144*!	120	2	103
O=[N+]([O-])c1ccc2c(c1)ncn2-c1ccccc1	0	-22	104	-7	19	101	·	·	·
CCN(Cc1ccccc1)S(=O)(=O)c1cc(C(=O)NCCCN(C)C)ccc1OC	9	-5	88	28	0	99	·	·	·
CC(C)CCC1(C)NC(=O)N(CC(=O)c2ccc[nH]2)C1=O (stereo unspecified)	·	·	·	13	·	·	·	·	·
C/C(=N\Nc1nc2ccccc2[nH]1)c1cc2ccccc2o1	8	-34	137*	24	6	140*	127	10	99
CN(C)CCCN(C(=O)CCSc1ccccc1)c1nc2cc3c(cc2s1)OCO3	11	-74	110	53	12	153*	126	10	99
CCN1CCN(Cc2ccc(NC(=O)c3cc(NC(=O)c4cnn(-c5ccccc5)c4N)cc(OC)c3)cc2C(F)(F)F)CC1	·	·	107	31	53*	151*	214*	48	100
O=C(N/N=C/c1cccnc1)c1cccs1	-6	-24	130*	-8	28	121	94	1	104
CN(C)Cc1c(C(=O)N/N=C/c2cccs2)nnn1-c1nonc1N	0	6	103	20	-5	99	·	·	·
CCC1(CC)C(=O)C2=C3C1[C@H](C(=O)OC)CC(C(=O)OC)C[C@H]3n1c(=O)n(-c3ccccc3)c(=O)n1[C@H]2C (stereo partly specified)	·	·	80*[inhibitor]	21	-4	86	96	1	97
Cc1ccc(CN2CCNC(=O)C2CC(=O)N(C)C2CCCCC2)cc1 (stereo unspecified)	-29	-12	101	-1	5	106	·	·	·
O=C(O)/C=C/c1cnn(-c2ccccc2)c1	-1	0	103	-4	0	102	·	·	·

Screening data: PubChem, several laboratories
